Data reported in publication PMC11008256 (Cell reports. Physical science, 2024).
Structures can show the parent of a compound that is named as a salt. Ends that are not written are not given here. Peptide text beside a SMILES is read from it.

Tests used:
[1] = system: Human red blood cells; assay: Hemolytic activity assay; type: cell-based; conditions: 1 to 128 μmol L^−1, 4 h room temperature, absorbance 405 nm
[2] = system: K. pneumoniae NTUH K2044; assay: Antimicrobial activity, broth microdilution MIC; type: cell-based, Klebsiella pneumoniae; conditions: LB used for MIC testing to determine dosage for skin model
In short: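 Log-phase cells (an overnight LB culture diluted 1:100 in MHB at 37°C) seeded at 1 × 10^6 CFU mL-1 in LB for skin-model dosing, rather than the usual MHB. Peptide and polymyxin B control prepared in BSA buffer and tested at 0.0625–128 µmol L-1. Growth read as OD600; three independent replicates.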

[3] = system: K. pneumoniae NTUH K2044; assay: Skin abscess mouse model; type: in vivo, female CD-1 mice; conditions: single topical dose at MIC, monitored 4 days, n = 6
[4] = system: pre-formed biofilms of K. pneumoniae NTUH K2044; assay: Biofilm eradication; type: cell-based, Klebsiella pneumoniae; conditions: 60 μmol L^−1, 24 h
In short: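 Overnight NTUH K2044 culture diluted to OD600 0.5 in TSB + 0.5% glucose. Biofilms grown 24 h at 37°C static in 35 mm dishes. Peptide diluted in BSA buffer (0.2% BSA, 0.01% acetic acid) plus MHB; untreated control received buffer plus MHB. Treatment 24 h at 37°C static. Dispersed cells and PBS-washed (×3), PBS-resuspended biofilm plated for CFU mL-1. ±SEM; one-way ANOVA with Dunnett versus untreated.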

[5] = system: K. pneumoniae NTUH K2044 biofilm matrix polysaccharides; assay: Confocal microscopy imaging of biofilm polysaccharide matrix; type: cell-based, Klebsiella pneumoniae
[6] = Peptide:polysaccharide aggregation assay; parameters: species or system Klebsiella pneumoniae; conditions: 100 μmol L^−1 peptide, 300 μg mL^−1 polysaccharide
In short: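 Polysaccharide hot-phenol-extracted from an overnight LB culture (60 min, 68°C; chloroform; ethanol precipitation) and quantified by uronic acid assay. Mixed with peptide in 10 mM potassium phosphate, then immediately spun 15,600 rpm for 15 min. Pellets resuspended in water, run on 4–8% bis-tris SDS-PAGE beside 2 µg purified polysaccharide, and Alcian blue-stained. Band density measured with the no-peptide control subtracted as background. Triplicate; ±SEM.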

Row | Compound | hemolysis [1] | MIC used as dose for skin model [2] [µmol/L] | mouse weight changes, skin damage (proxy of toxicity) [3] | biofilm and dispersed CFU mL^−1 [4] | effect on biofilm polysaccharide matrix (confocal) ([5]; 15 μmol L^−1, 24 h, concanavalin A Texas red stain) | effect on biofilm polysaccharide matrix (confocal) ([5]; 60 μmol L^−1, 24 h) | aggregation with extracellular polysaccharides (in words) [6]
1 | RRIRPRPPRLPRPRPRPLPFPRPGPRPIPRPLPFP [Bac7 (1–35)] | limited ability to lyse red blood cells | 2 | No variations in weight, damage to the skin tissue, or other harmful consequences | – | – | – | –
2 | CC[C@H](C)CCCCC(=O)N[C@@H](CCN)C(=O)N[C@H](C(=O)N[C@@H](CCN)C(=O)N[C@H]1CCNC(=O)[C@H]([C@@H](C)O)NC(=O)[C@H](CCN)NC(=O)[C@H](CCN)NC(=O)[C@H](CC(C)C)NC(=O)[C@@H](Cc2ccccc2)NC(=O)[C@H](CCN)NC1=O)[C@@H](C)O [polymyxin B, polymyxin B sulfate, reference compound] (HELM PEPTIDE1{[CC[C@H](C)CCCCC(=O)[*:2]].[Dab].T.[Dab].[Dab].[Dab].[dF].L.[Dab].[Dab].T}$PEPTIDE1,PEPTIDE1,5:R3-11:R2$$$V2.0; N-terminus assumed; bridges inferred) | – | 1 | No variations in weight, damage to the skin tissue, or other harmful consequences | – | – | – | –
3 | PRPIPRPLPFPRPGPRPIPRPLPFPRPGPRPIPRP [Bac7 (24–59)] | – | – | – | did not significantly change | drop in overall height (30 μm) and moderate change in the polysaccharide matrix | polysaccharide matrix loss from the upper layers of the biofilm | highest aggregation potential
